From ChEMBL document CHEMBL1135248, “Synthesis and evaluation of pseudopeptide analogues of a specific CXCR4 inhibitor, T140: the insertion of an (E)-alkene dipeptide isostere into the betaII'-turn moiety” (Bioorg Med Chem Lett, 2002)
Several values for one entry are separate records, joined by “and”; a condition that tells them apart may be missing. Equal entries are not always repeated.

Experiments:
[1] = tested on: MT4; test: Cytotoxicity based on the reduction of the viability of mock-infected MT-4 cells using the MTT method; type: functional, Homo sapiens
Procedure, shortened: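 Mock-infected MT-4 cells were exposed to compound. Loss of viability was read by the MTT method, and CC50 was derived. Values are the mean of at least three experiments.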

[2] = tested on: MT4; test: Anti-HIV activity based on the protection against HIV-induced cytopathogenicity in MT-4 cells using MTT method; type: functional, cell-based, Homo sapiens
Procedure, shortened: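 MT-4 cells challenged with the X4 strain HIV-1 IIIB. Protection from virus-induced cytopathogenicity was read by the MTT method, and EC50 was derived. Values are the mean of at least three experiments.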

[3] = molecular target: T1, C-X-C chemokine receptor type 4 (Homo sapiens, UniProt P61073); test: (§1) Inhibitory activity based on the inhibition of [Ca2+] mobilization induced by human SDF-1alpha stimulation through CXCR4
T1 sequence (P61073 whole entry): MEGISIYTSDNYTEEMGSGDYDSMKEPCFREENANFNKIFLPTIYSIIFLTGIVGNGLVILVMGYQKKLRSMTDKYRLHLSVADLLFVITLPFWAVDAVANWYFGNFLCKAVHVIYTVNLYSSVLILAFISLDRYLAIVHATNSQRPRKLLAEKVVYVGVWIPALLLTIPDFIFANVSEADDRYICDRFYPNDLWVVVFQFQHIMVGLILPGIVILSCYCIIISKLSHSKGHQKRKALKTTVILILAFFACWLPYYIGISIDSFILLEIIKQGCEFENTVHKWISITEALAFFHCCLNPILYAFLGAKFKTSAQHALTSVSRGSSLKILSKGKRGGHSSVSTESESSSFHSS
Procedure, shortened: (§2)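 CHO cells transfected with CXCR4 were loaded with Fura-2-AM for 1–2 h and then pretreated with analogue. Recombinant human SDF-1α was added 3 min later. [Ca2+]i rise was measured spectrofluorometrically by a modified Fura-2 method, and IC50 was derived from inhibition of mobilization. Values are the mean of two experiments.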

[4] = molecular target: T1, C-X-C chemokine receptor type 4; test: as §1; procedure, shortened: as §2; remark: listed apart in the source
[5] = Selectivity index (SI) is determined as the ratio of CC50/EC50; type: functional
Procedure, shortened: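 Ratio of CC50 to EC50, both taken from MTT read-outs in MT-4 cells: mock-infected cells for CC50 and HIV-1 IIIB-infected cells for EC50. Each value is the mean of at least three experiments.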

C[C@H]1/C=C\[C@@H](CCCCN)NC(=O)[C@H](CCCCN)NC(=O)[C@H](CCCN=C(N)N)NC(=O)[C@H](Cc2ccc(O)cc2)NC(=O)[C@@H](NC(=O)[C@H](CSCc2ccccc2)NC(=O)[C@H](CCCN=C(N)N)NC(=O)[C@@H](N)CCCN=C(N)N)CSSC[C@@H](C(=O)N[C@@H](CCCN=C(N)N)C(N)=O)NC(=O)[C@H](CCCNC(N)=O)NC(=O)[C@H](CCCN=C(N)N)NC(=O)[C@H](Cc2ccc(O)cc2)NC1=O [listing 1 of 2 here]
CC50 [1]: 59 µM
CC50 ([1]; Homo sapiens, MT4): 54 µM

C[C@H]1/C=C\[C@@H](CCCCN)NC(=O)[C@H](CCCCN)NC(=O)[C@H](CCCN=C(N)N)NC(=O)[C@H](Cc2ccc(O)cc2)NC(=O)[C@@H](NC(=O)[C@H](CSC23C[C@H]4C[C@@H](C2)C[C@@H](C3)C4)NC(=O)[C@H](CCCN=C(N)N)NC(=O)[C@@H](N)CCCN=C(N)N)CSSC[C@@H](C(=O)N[C@@H](CCCN=C(N)N)C(N)=O)NC(=O)[C@H](CCCNC(N)=O)NC(=O)[C@H](CCCN=C(N)N)NC(=O)[C@H](Cc2ccc(O)cc2)NC1=O [listing 1 of 2 here]
EC50 ([2]; mt4): 0.0071 µM and 0.017 µM
IC50 [3]: 0.17 µM

C[C@H]1/C=C\[C@@H](CCCCN)NC(=O)[C@H](CCCCN)NC(=O)[C@H](CCCNC(=N)N)NC(=O)[C@H](Cc2ccc(O)cc2)NC(=O)[C@@H](NC(=O)[C@H](Cc2ccc3ccccc3c2)NC(=O)[C@H](CCCNC(=N)N)NC(=O)[C@@H](N)CCCN=C(N)N)CSSC[C@@H](C(=O)N[C@@H](CCCNC(=N)N)C(=O)O)NC(=O)[C@H](CCCNC(N)=O)NC(=O)[C@H](CCCNC(=N)N)NC(=O)[C@H](Cc2ccc(O)cc2)NC1=O
IC50 [4]: 0.0069 µM
IC50 [3]: 0.0073 µM

C[C@H]1/C=C\[C@@H](CCCCN)NC(=O)[C@H](CCCCN)NC(=O)[C@@H](CCCN=C(N)N)NC(=O)[C@H](Cc2ccc(O)cc2)NC(=O)[C@@H](NC(=O)[C@H](CSCc2ccccc2)NC(=O)[C@H](CCCN=C(N)N)NC(=O)[C@@H](N)CCCN=C(N)N)CSSC[C@@H](C(=O)N[C@@H](CCCN=C(N)N)C(N)=O)NC(=O)C(CCCNC(N)=O)NC(=O)[C@@H](CCCN=C(N)N)NC(=O)[C@H](Cc2ccc(O)cc2)NC1=O (stereo partly drawn)
SI [5]: 810 and 1300

C[C@H]1/C=C\[C@@H](CCCCN)NC(=O)[C@H](CCCCN)NC(=O)[C@H](CCCN=C(N)N)NC(=O)[C@H](Cc2ccc(O)cc2)NC(=O)[C@@H](NC(=O)[C@H](CSC23C[C@H]4C[C@@H](C2)C[C@@H](C3)C4)NC(=O)[C@H](CCCN=C(N)N)NC(=O)[C@@H](N)CCCN=C(N)N)CSSC[C@@H](C(=O)N[C@@H](CCCN=C(N)N)C(N)=O)NC(=O)[C@H](CCCNC(N)=O)NC(=O)[C@H](CCCN=C(N)N)NC(=O)[C@H](Cc2ccc(O)cc2)NC1=O [listing 2 of 2 here]
CC50 [1]: 57 µM
CC50 ([1]; Homo sapiens, MT4): 49 µM

C[C@H]1/C=C\[C@@H](CCCCN)NC(=O)[C@H](CCCCN)NC(=O)[C@@H](CCCN=C(N)N)NC(=O)[C@H](Cc2ccc(O)cc2)NC(=O)[C@@H](NC(=O)[C@H](Cc2c[nH]c3ccccc23)NC(=O)[C@H](CCCN=C(N)N)NC(=O)[C@@H](N)CCCN=C(N)N)CSSC[C@@H](C(=O)N[C@@H](CCCN=C(N)N)C(=O)O)NC(=O)C(CCCNC(N)=O)NC(=O)[C@@H](CCCN=C(N)N)NC(=O)[C@H](Cc2ccc(O)cc2)NC1=O (stereo partly drawn)
SI [5]: > 78000

C[C@H]1/C=C\[C@@H](CCCCN)NC(=O)[C@H](CCCCN)NC(=O)[C@@H](CCCN=C(N)N)NC(=O)[C@H](Cc2ccc(O)cc2)NC(=O)[C@@H](NC(=O)[C@H](Cc2ccc3ccccc3c2)NC(=O)[C@H](CCCN=C(N)N)NC(=O)[C@@H](N)CCCN=C(N)N)CSSC[C@@H](C(=O)N[C@@H](CCCN=C(N)N)C(=O)O)NC(=O)C(CCCNC(N)=O)NC(=O)[C@@H](CCCN=C(N)N)NC(=O)[C@H](Cc2ccc(O)cc2)NC1=O (stereo partly drawn)
SI [5]: > 220000 and 140000

C[C@H]1/C=C\[C@@H](CCCCN)NC(=O)[C@H](CCCCN)NC(=O)[C@H](CCCN=C(N)N)NC(=O)[C@H](Cc2ccc(O)cc2)NC(=O)[C@@H](NC(=O)[C@H](Cc2c[nH]c3ccccc23)NC(=O)[C@H](CCCN=C(N)N)NC(=O)[C@@H](N)CCCN=C(N)N)CSSC[C@@H](C(=O)N[C@@H](CCCN=C(N)N)C(N)=O)NC(=O)[C@H](CCCNC(N)=O)NC(=O)[C@H](CCCN=C(N)N)NC(=O)[C@H](Cc2ccc(O)cc2)NC1=O [listing 1 of 2 here]
IC50 [4]: 0.005 µM
EC50 ([2]; Homo sapiens, MT4): 0.0037 µM
EC50 ([2]; mt4): 0.0029 µM

Nc1ccn([C@H]2CC[C@@H](CO)O2)c(=O)n1 [ZALCITABINE]
CC50 ([1]; Homo sapiens, MT4): 48 µM
EC50 ([2]; Homo sapiens, MT4): 0.033 µM
SI [5]: 1500

C[C@H]1/C=C\[C@@H](CCCCN)NC(=O)[C@H](CCCCN)NC(=O)[C@@H](CCCN=C(N)N)NC(=O)[C@H](Cc2ccc(O)cc2)NC(=O)[C@@H](NC(=O)[C@H](Cc2ccc3ccccc3c2)NC(=O)[C@H](CCCN=C(N)N)NC(=O)[C@@H](N)CCCN=C(N)N)CSSC[C@@H](C(=O)N[C@@H](CCCN=C(N)N)C(N)=O)NC(=O)C(CCCNC(N)=O)NC(=O)[C@@H](CCCN=C(N)N)NC(=O)[C@H](Cc2ccc(O)cc2)NC1=O (stereo partly drawn)
SI [5]: 12000 and 31000

C[C@H]1/C=C\[C@@H](CCCCN)NC(=O)[C@H](CCCCN)NC(=O)[C@H](CCCN=C(N)N)NC(=O)[C@H](Cc2ccc(O)cc2)NC(=O)[C@@H](NC(=O)[C@H](CSCc2ccccc2)NC(=O)[C@H](CCCN=C(N)N)NC(=O)[C@@H](N)CCCN=C(N)N)CSSC[C@@H](C(=O)N[C@@H](CCCN=C(N)N)C(N)=O)NC(=O)[C@H](CCCNC(N)=O)NC(=O)[C@H](CCCN=C(N)N)NC(=O)[C@H](Cc2ccc(O)cc2)NC1=O [listing 2 of 2 here]
EC50 ([2]; Homo sapiens, MT4): 0.067 µM
EC50 ([2]; mt4): 0.045 µM
IC50 [3]: 0.036 µM

C[C@H]1/C=C\[C@@H](CCCCN)NC(=O)[C@H](CCCCN)NC(=O)[C@H](CCCN=C(N)N)NC(=O)[C@H](Cc2ccc(O)cc2)NC(=O)[C@@H](NC(=O)[C@H](Cc2c[nH]c3ccccc23)NC(=O)[C@H](CCCN=C(N)N)NC(=O)[C@@H](N)CCCN=C(N)N)CSSC[C@@H](C(=O)N[C@@H](CCCN=C(N)N)C(=O)O)NC(=O)[C@H](CCCNC(N)=O)NC(=O)[C@H](CCCN=C(N)N)NC(=O)[C@H](Cc2ccc(O)cc2)NC1=O
CC50 ([1]; Homo sapiens, MT4): 100 µM

Cc1cn([C@H]2C[C@H](N=[N+]=[N-])[C@@H](CO)O2)c(=O)[nH]c1=O [ZIDOVUDINE]
CC50 ([1]; Homo sapiens, MT4): 12 µM
EC50 ([2]; Homo sapiens, MT4): 0.0003 µM
SI [5]: 35000

C[C@H]1/C=C\[C@@H](CCCCN)NC(=O)[C@H](CCCCN)NC(=O)[C@H](CCCN=C(N)N)NC(=O)[C@H](Cc2ccc(O)cc2)NC(=O)[C@@H](NC(=O)[C@H](Cc2ccc3ccccc3c2)NC(=O)[C@H](CCCN=C(N)N)NC(=O)[C@@H](N)CCCN=C(N)N)CSSC[C@@H](C(=O)N[C@@H](CCCN=C(N)N)C(N)=O)NC(=O)[C@H](CCCNC(N)=O)NC(=O)[C@H](CCCN=C(N)N)NC(=O)[C@H](Cc2ccc(O)cc2)NC1=O
CC50 [1]: 58 µM
CC50 ([1]; Homo sapiens, MT4): 57 µM

C[C@H]1/C=C\[C@@H](CCCCN)NC(=O)[C@H](CCCCN)NC(=O)[C@H](CCCN=C(N)N)NC(=O)[C@H](Cc2ccc(O)cc2)NC(=O)[C@@H](NC(=O)[C@H](Cc2ccc3ccccc3c2)NC(=O)[C@H](CCCN=C(N)N)NC(=O)[C@@H](N)CCCN=C(N)N)CSSC[C@@H](C(=O)N[C@@H](CCCN=C(N)N)C(=O)O)NC(=O)[C@H](CCCNC(N)=O)NC(=O)[C@H](CCCN=C(N)N)NC(=O)[C@H](Cc2ccc(O)cc2)NC1=O [listing 1 of 2 here]
CC50 [1]: 67 µM and 270 µM

C[C@H]1/C=C\[C@@H](CCCCN)NC(=O)[C@H](CCCCN)NC(=O)[C@@H](CCCN=C(N)N)NC(=O)[C@H](Cc2ccc(O)cc2)NC(=O)[C@@H](NC(=O)[C@H](Cc2c[nH]c3ccccc23)NC(=O)[C@H](CCCN=C(N)N)NC(=O)[C@@H](N)CCCN=C(N)N)CSSC[C@@H](C(=O)N[C@@H](CCCN=C(N)N)C(N)=O)NC(=O)C(CCCNC(N)=O)NC(=O)[C@@H](CCCN=C(N)N)NC(=O)[C@H](Cc2ccc(O)cc2)NC1=O (stereo partly drawn)
SI [5]: 15000 and 20000

C[C@H]1/C=C\[C@@H](CCCCN)NC(=O)[C@H](CCCCN)NC(=O)[C@H](CCCN=C(N)N)NC(=O)[C@H](Cc2ccc(O)cc2)NC(=O)[C@@H](NC(=O)[C@H](Cc2ccc3ccccc3c2)NC(=O)[C@H](CCCN=C(N)N)NC(=O)[C@@H](N)CCCN=C(N)N)CSSC[C@@H](C(=O)N[C@@H](CCCN=C(N)N)C(=O)O)NC(=O)[C@H](CCCNC(N)=O)NC(=O)[C@H](CCCN=C(N)N)NC(=O)[C@H](Cc2ccc(O)cc2)NC1=O [listing 2 of 2 here]
EC50 ([2]; mt4): < 0.0003 µM and 0.0019 µM

C[C@H]1/C=C\[C@@H](CCCCN)NC(=O)[C@H](CCCCN)NC(=O)[C@@H](CCCN=C(N)N)NC(=O)[C@H](Cc2ccc(O)cc2)NC(=O)[C@@H](NC(=O)[C@H](CSC23C[C@H]4C[C@@H](C2)C[C@@H](C3)C4)NC(=O)[C@H](CCCN=C(N)N)NC(=O)[C@@H](N)CCCN=C(N)N)CSSC[C@@H](C(=O)N[C@@H](CCCN=C(N)N)C(N)=O)NC(=O)C(CCCNC(N)=O)NC(=O)[C@@H](CCCN=C(N)N)NC(=O)[C@H](Cc2ccc(O)cc2)NC1=O (stereo partly drawn)
SI [5]: 6900 and 3300

C[C@H]1/C=C\[C@@H](CCCCN)NC(=O)[C@H](CCCCN)NC(=O)[C@H](CCCN=C(N)N)NC(=O)[C@H](Cc2ccc(O)cc2)NC(=O)[C@@H](NC(=O)[C@H](Cc2c[nH]c3ccccc23)NC(=O)[C@H](CCCN=C(N)N)NC(=O)[C@@H](N)CCCN=C(N)N)CSSC[C@@H](C(=O)N[C@@H](CCCN=C(N)N)C(N)=O)NC(=O)[C@H](CCCNC(N)=O)NC(=O)[C@H](CCCN=C(N)N)NC(=O)[C@H](Cc2ccc(O)cc2)NC1=O [listing 2 of 2 here]
CC50 [1]: 58 µM
CC50 ([1]; Homo sapiens, MT4): 56 µM
